In PMC9299520 (Nature structural & molecular biology, 2022):

Columns and labels:
[1] = target: T1, 5-HT5AR (Homo sapiens, UniProt P47898); test: BRET1 miniGi recruitment assay; assay type: cell-based; conditions: wild type 5-HT5AR
Procedure, shortened: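 Transfected cells were plated after at least 24 h onto poly-lysine-coated plates in DMEM with 1% dialyzed FBS, at 40,000 cells/well, and left overnight. They were washed with HBSS/20 mM HEPES pH 7.4, then given coelenterazine h (5 μM final) and test compound dilutions with 0.3% BSA and 0.03% ascorbic acid. After 10 min at room temperature, emissions at 485 and 530 nm were read, and eYFP/Rluc BRET ratio was plotted against concentration.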

[2] = system: mutant 5-HT5AR; test: BRET2 Gi1-activation assay, mutant 5-HT5ARs; assay type: cell-based, human; conditions: for effect on Gi1 activation: mutants S204A and S204G
[3] = target: mutant 5-HT5AR (Homo sapiens, UniProt P47898, S204C); test: BRET2 Gi1-activation assay, mutant 5-HT5ARs; assay type: cell-based; conditions: mutant S204C
Chain of mutant 5-HT5AR (Homo sapiens, UniProt P47898, S204C) (P47898 whole entry S204C): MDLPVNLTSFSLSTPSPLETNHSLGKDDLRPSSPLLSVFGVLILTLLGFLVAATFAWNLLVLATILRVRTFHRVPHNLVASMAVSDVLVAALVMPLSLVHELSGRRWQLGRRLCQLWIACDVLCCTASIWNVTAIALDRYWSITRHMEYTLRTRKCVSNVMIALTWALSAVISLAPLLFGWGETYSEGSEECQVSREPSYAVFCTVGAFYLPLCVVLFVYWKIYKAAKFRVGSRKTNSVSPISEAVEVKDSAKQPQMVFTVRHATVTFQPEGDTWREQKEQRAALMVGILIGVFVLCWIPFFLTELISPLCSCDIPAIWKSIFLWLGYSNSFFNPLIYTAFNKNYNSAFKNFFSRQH

[4] = target: mutant 5-HT5AR (Homo sapiens, UniProt P47898, E305A); test: BRET2 Gi1-activation assay, mutant 5-HT5ARs; assay type: cell-based; conditions: mutant E305A
Chain of mutant 5-HT5AR (Homo sapiens, UniProt P47898, E305A) (P47898 whole entry E305A): as the sequence (P47898 whole entry S204C) above, with C204S, E305A counted along it

[5] = target: T1, 5-HT5AR; test: BRET2 Gi1-activation assay, WT 5-HT5AR; assay type: cell-based; conditions: normalized to % of 5-HT
[6] = target: mutant 5-HT5AR (Homo sapiens, UniProt P47898, A227L); test: BRET2 Gi1-activation assay, mutant 5-HT5ARs; assay type: cell-based; conditions: mutant A227L versus WT
Chain of mutant 5-HT5AR (Homo sapiens, UniProt P47898, A227L) (P47898 whole entry A227L): as the sequence (P47898 whole entry S204C) above, with C204S, A227L counted along it

T1 sequence (P47898 whole entry): as the sequence (P47898 whole entry S204C) above, with C204S counted along it

Row | SMILES | miniGi recruitment [1] | effect on Gi1 activation [2] | effect on Gi1 activation [3] | effect on activation of Gi1 signaling [4] | agonist type for Gi signaling [5] | improvement of potency of Gi1 activation ([2]; {}) | increase of efficacy of Gi1 activation [6] [%]
1 | NCCc1c[nH]c2ccc(C(N)=O)cc12 [5-CT, 5-carboxamidotryptamine] | unable to efficiently recruit miniGi | dramatically reduced the potency | severely affected | failed to show a large effect | full agonist | – | –
2 | NCCc1c[nH]c2ccc(O)cc12 [5-HT, 5-hydroxytryptamine] | – | modest effects on both the potency and efficacy | severely affected | – | – | more than 30 fold | 20
3 | CC[C@@H](CO)NC(=O)[C@@H]1C=C2c3cccc4[nH]cc(c34)C[C@H]2N(C)C1 [methylergometrine] | – | – | – | – | full agonist | – | –
